One may read the IC50 as the concentration that gives 50% inhibition. The term Kd denotes the concentration at which binding is half-saturated. Lower therefore signals tighter binding. The ED50 is the dose at which the effect has come halfway, by size or by number of responders.

Each structure is given as a SMILES string. Some results are limits rather than exact numbers.

We go through 16 compounds from ChEMBL document CHEMBL1127746, “Alpha-spirocyclopentyl- and alpha-spirocyclopropyl-gamma-butyrolactones: conformationally constrained derivatives of anticonvulsant and convulsant alpha,alpha-disubstituted gamma-butyrolactones” (J Med Chem, 1994).

In series [1] the target is T1, GABA-A receptor; anion channel (Rattus norvegicus) (UniProt O09028+P15431+P18506+P18508+P19969+P20236+P23574+P23576+P28471+P28473+P30191+P62813+P63079+P63138+Q91ZM7+Q9ES14). Description: Percent response relative to current produced by 10 uM GABA in rat hippocampal cells. Type of series: functional, cell-based. The settings on record: Hippocampus.
The target in series [2] is GABA-A receptor; anion channel. Description: Inhibition of 35[S]-TBPS binding to GABA-A (picrotoxin) receptor of rat neuronal membranes. Type of series: cell membranes, Membrane. In a few lines: (§1)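 Female Sprague-Dawley rat cerebral cortex membranes, washed and held in 50 mM Tris-citrate pH 7.5. 2 nM 35[S]-TBPS in NaBr with test compound, triplicate, 90 min at 25 °C. Filtration and scintillation counting; nonspecific binding with 10 μM TBPS or 100 μM picrotoxinin. IC50 by logistic fit of at least five concentrations; two or three experiments.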

Series [3] is described as follows: Toxic dose at which 50% of the mice failed the rotarod neurotoxicity test. The format is toxicity. The settings on record: mouse, in vivo. In short, it runs like this: (§2)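 Female CF-1 mice (6-8 weeks) given test compound ip in 30% PEG, 5-10 mice/dose. Neurotoxicity scored as failure on the rotorod test. TD50 derived by log10 probit analysis of dose-response data.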
(The rotarod test checks motor coordination on a turning rod.)

Series [4] has as its target GABA-A receptor; anion channel. Nature of the series: Dissociation constant from displacement of 35[S]-TBPS binding from picrotoxinin (GABA-A) receptor of rat cerebral cortex. The format is tissue-based. In a few lines: (§3)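 Saturation binding on rat cerebral cortex membranes in 50 mM Tris-citrate using 1-300 nM 35[S]-TBPS with test compound near its IC50, triplicate, 90 min at 25 °C. Filtration and scintillation counting. Kd and Bmax from Scatchard analysis; two or three experiments.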

Series [5] addresses T1, GABA-A receptor; anion channel (Rattus norvegicus). Nature of the series: Maximum Binding affinity for picrotoxinin (GABA-A) receptor of rat cerebral cortex. Type of series: tissue-based. In a few lines:
as §3

The target in series [6] is GABA-A receptor; anion channel. Description: Displacement of 35[S]-TBPS from picrotoxinin (GABA-A) receptor of rat neuronal membranes. The format is cell membranes, Membrane. In short, it runs like this:
as §1

A short description of series [7]: Dose at which 50% of the mice failed the rotarod neurotoxicity test. As to conditions: mouse, in vivo. In a few lines: as §2
Series [8] has as its target T1, GABA-A receptor; anion channel (Rattus norvegicus). Nature of the series: Percent response relative to current produced by 1 uM GABA in rat hippocampal cells. The format is functional, cell-based. As to conditions: Hippocampus. In a few lines:
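Whole-cell patch clamp of hippocampal neurons cultured from 1-day-old female Sprague-Dawley pups, 10-21 days in culture, held at -30 mV, CsCl-based pipette solution. 1 μM GABA with compound (10 mM or 1 mM) applied 2 s. Current expressed relative to the mean of GABA controls before and after; only ±10% recovery kept; mean ± SEM.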

The next series relates to Mus musculus. Nature of the series: Effective dose at which 50% of the mice were protected from clonic seizures induced by pentylenetetrazole (85 mg/kg). The format is functional. In short, it runs like this: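 Female CF-1 mice, 6-8 weeks old, dosed ip with test compound in 30% PEG (5-10 mice/dose). Non-convulsant compounds then challenged with PTZ 85 mg/kg given as 0.85% solution in 0.9% NaCl. Mice observed 30 min for seizures.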

Series [9] is described as follows: […] dose at which 50% of the mice have clonic convulsions. As to conditions: mouse, in vivo; read-out: CD50 (the source's name). In short, it runs like this: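 Female CF-1 mice, 6-8 weeks old; test compound in 30% PEG given ip at 5-10 mice/dose. Animals observed 30 min for clonic seizures after injection. CD50 derived by log10 probit analysis from the number of animals with clonic seizures.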

Series [10] concerns the target T1, GABA-A receptor; anion channel (Rattus norvegicus). Description: Percent response relative to current produced by 1 uM GABA in rat hippocampal cells. As to conditions: Hippocampus.

On to `O=C1OCCC12CC2`, for which the Response in [1] turned out to be 62%. Besides, the IC50 in series [2] was more than 10000 nM. The TD50 in series [3] was more than 500 mg/kg.
As for `C[C@@H]1CC[C@H](C)C12CCOC2=O` (stereo partly drawn), the Response in [1] came to 198%. In series [4], this compound returned a Kd of 38.5 nM. This compound came in with a Bmax (pM (mg of protein)-1) in series [5] of 0.54. Besides, the IC50 in series [6] was determined as 780 nM. Besides, the TD50 in [7] was more than 500 mg/kg.
On to `CCC1(C)CCOC1=O` (stereo not drawn), for which the Response in series [1] was found to be 170%. The Kd in series [4] was 80.7 nM. This compound came in with a Bmax (pM (mg of protein)-1) in [5] of 1.27. This compound also displayed an IC50 in [6] of 2280 nM.
In turn, `CC(C)C1(C)CCOC1=O` (stereo not drawn) registered a Kd in [4] of 47 nM. This compound gave a Bmax (pM (mg of protein)-1) in series [5] of 0.99. In series [8], this compound displayed a Response of 116%. In [6], this compound displayed an IC50 of 740 nM.
For the compound `CC1(C)CC12CCOC2=O` (stereo not drawn), the Kd in series [4] is 35.4 nM. In series [5], the Bmax (pM (mg of protein)-1) turned out to be 0.86. Further, the ED50 in the series on Mus musculus was 221 mg/kg. In [8], the Response turned out to be 247%. The same compound came in with an IC50 in [6] of 1140 nM. Besides, in [7], the TD50 is 254 mg/kg.
Regarding `C[C@@H]1CC12CCOC2=O` (stereo partly drawn), the Response in series [1] is 48%. In series [4], the Kd came out at 40.4 nM. This compound also returned a Bmax (pM (mg of protein)-1) in series [5] of 1.14. The compound further gave an ED50 with Mus musculus of 259 mg/kg. In series [6], the IC50 amounted to 3410 nM. Also, the TD50 in [3] is more than 500 mg/kg.
In the case of `CC1(C)CCCC12CCOC2=O` (stereo not drawn), the Response in series [1] was 327%. The compound further gave a Kd in [4] of 41.8 nM. The compound further came in with a Bmax (pM (mg of protein)-1) in series [5] of 1. This compound came in with an IC50 in [6] of 360 nM. Also, in [3], the TD50 worked out at 10 mg/kg.
As to `CC1(C)CCOC1=O`, the Response in series [1] is 41%. The compound further yielded an ED50 in the series with Mus musculus of more than 500 mg/kg. For the same compound, in series [2], the IC50 came to 9200 nM. The compound further registered a TD50 in series [3] of more than 500 mg/kg.
Turning to `CC1CCCC12CCOC2=O` (stereo not drawn), the Response in series [1] amounted to 252%. Besides, the Kd in [4] was 39.5 nM. For the same compound, the Bmax (pM (mg of protein)-1) in series [5] came to 0.93. Besides, the IC50 in series [6] was determined as 680 nM. In series [3], this compound showed a TD50 of more than 500 mg/kg.
`CCC1(CC)CCOC1=O` had a Response in series [1] of 301%. For the same compound, in series [4], the Kd is 37.2 nM. The compound also showed a Bmax (pM (mg of protein)-1) in [5] of 1.51. In series [6], this compound came in with an IC50 of 750 nM.
Take `CC(C)C1(C(C)C)CCOC1=O`: in series [1], the Response worked out at 328%. Also, in series [9], the TD50 was found to be 137 mg/kg. Further, in series [4], the Kd was 33.4 nM. In series [5], this compound returned a Bmax (pM (mg of protein)-1) of 1.49. In series [6], this compound had an IC50 of 220 nM.
On to `C[C@H]1CC12CCOC2=O` (stereo partly drawn), for which the Response in series [1] was 149%. Besides, the Kd in [4] was 44.1 nM. Also, the Bmax (pM (mg of protein)-1) in series [5] was determined as 1.27. The same compound came in with an ED50 with Mus musculus of 210 mg/kg. For the same compound, in series [6], the IC50 came to 7170 nM. Besides, the TD50 in series [3] is more than 300 mg/kg.
As for `CCC1(C(C)C)CCOC1=O` (stereo not drawn), the Response in series [1] is 222%. Besides, the Kd in series [4] worked out at 35.2 nM. Besides, the Bmax (pM (mg of protein)-1) in series [5] came to 1.5. The compound further came in with an ED50 in the series on Mus musculus of 169 mg/kg. For the same compound, the IC50 in series [6] was 240 nM. In addition, the TD50 in [3] was more than 300 mg/kg.
In [4], `O=C1OCCC12CCCC2` registered a Kd of 48.8 nM. In [5], this compound displayed a Bmax (pM (mg of protein)-1) of 1.04. In addition, the Response in series [10] turned out to be 220%. Moreover, the ED50 with Mus musculus turned out to be 385 mg/kg. Further, the IC50 in [6] came out at 810 nM.
For `C[C@H]1CC[C@H](C)C12CCOC2=O`, in [9], the TD50 stood at 198 mg/kg. Besides, in [4], the dissociation constant (Kd) came out at 35.6 nM. In series [5], this compound displayed a Bmax (pM (mg of protein)-1) of 1.04. Moreover, the Response in [8] is 80%. For the same compound, the IC50 in series [6] was 200 nM.
Take `CCC1(C(C)(C)C)CCOC1=O` (stereo not drawn): the TD50 in series [9] amounted to 133 mg/kg. Moreover, the Kd in series [4] was determined as 46.8 nM. The same compound showed a Bmax (pM (mg of protein)-1) in series [5] of 1.54. The Response in series [8] is 47%. The compound further registered an IC50 in series [6] of 310 nM.
